Experimental data published in ChEMBL document CHEMBL4257478, “Design, synthesis and evaluation of (R)-3-(7-(methyl(7H-pyrrolo[2,3-d]pyrimidin-4-yl)amino)-5-azaspiro[2.4]heptan-5-yl)-3-oxopropanenitrile as a JAK1-selective inhibitor” (Medchemcomm, 2018).

Legend:
[1] = species on record: Homo sapiens; test: Selectivity index, ratio of IC50 for human JAK2 to IC50 for human JAK1
Method in brief: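 Kinase activity assays run as a commercial service at Km ATP; IC50 values fitted from concentration-response data; ratio of JAK2 to JAK1 IC50.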

[2] = Metabolic stability in human plasma assessed as parent compound remaining at 10 uM after 30 mins by LC-MS/MS method; format: ADME, cell-free; conditions: read-out: Stability
Method in brief: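 Human plasma spiked with test article at 10 μM and incubated at 37 °C for 0, 30 and 120 min. Acetonitrile with chlorpropamide internal standard added, sample centrifuged at 4 °C, supernatant analysed by LC-MS/MS; result given as percent remaining.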

[3] = Protein binding in human plasma at 10 uM after 4 hrs by rapid equilibrium dialysis method; format: ADME, cell-free; conditions: read-out: PPB (converted)
Method in brief: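 Rapid equilibrium dialysis of human or rat plasma dosed at 10 μM against PBS pH 7.4, 4 h at 37 °C. Plasma and buffer aliquots were matrix-matched with blank buffer or plasma, precipitated with acetonitrile containing chlorpropamide internal standard, and analysed by LC-MS/MS. Dexamethasone and warfarin served as positive controls.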

[4] = Metabolic stability in dog liver microsomes assessed as parent compound remaining at 1 uM preincubated for 5 mins followed by addition of NADPH regenerating system and measured after 30 mins by LC-MS/MS method; format: ADME, Canis lupus familiaris, microsome; conditions: read-out: Stability
Method in brief: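 Liver microsomes (0.5 mg/mL; human, dog or mouse) in 0.1 M phosphate buffer with test article at 1 μM, preincubated 5 min at 37 °C. NADPH regenerating system added, then 30 min at 37 °C. Acetonitrile with chlorpropamide internal standard added, sample centrifuged, supernatant analysed by LC-MS/MS.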

[5] = molecular target: T1, CYP1A2 (Homo sapiens, UniProt P05177); test: Inhibition of CYP1A2 in human liver microsomes assessed as remaining activity at 10 uM using phenacetin as substrate preincubated for 5 mins followed by addition of NADPH regenerating system and measured after 15 mins by LC-MS/MS analysis relative to control; format: ADME; conditions: probe phenacetin, read-out: Activity
T1 sequence (P05177 whole entry): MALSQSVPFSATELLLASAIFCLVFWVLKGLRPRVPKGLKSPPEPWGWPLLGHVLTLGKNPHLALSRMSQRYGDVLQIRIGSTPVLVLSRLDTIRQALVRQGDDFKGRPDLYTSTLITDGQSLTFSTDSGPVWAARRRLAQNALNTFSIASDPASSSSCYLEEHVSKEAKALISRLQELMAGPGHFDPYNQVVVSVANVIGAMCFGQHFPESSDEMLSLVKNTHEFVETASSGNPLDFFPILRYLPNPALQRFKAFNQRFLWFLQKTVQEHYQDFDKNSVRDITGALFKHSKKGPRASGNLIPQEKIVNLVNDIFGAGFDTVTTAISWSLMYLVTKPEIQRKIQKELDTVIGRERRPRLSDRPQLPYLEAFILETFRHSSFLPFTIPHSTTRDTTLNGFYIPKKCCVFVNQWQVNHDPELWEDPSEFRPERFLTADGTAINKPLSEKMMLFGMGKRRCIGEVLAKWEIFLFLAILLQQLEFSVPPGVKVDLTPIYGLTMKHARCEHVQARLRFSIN
Method in brief: (§1)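 Human liver microsomes (0.25 mg/mL) in 0.1 M phosphate buffer with test article at 0 or 10 μM and substrate cocktail, preincubated 5 min at 37 °C. Cocktail A: phenacetin 50 μM, coumarin 2.5 μM, S-mephenytoin 100 μM, dextromethorphan 5 μM, midazolam 2.5 μM. Cocktail B: bupropion 50 μM, amodiaquine 2.5 μM, tolbutamide 100 μM, chlorzoxazone 50 μM. NADPH system added, then 15 min at 37 °C; acetonitrile quench, LC-MS/MS.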

[6] = molecular target: T2, CYP2A6 (Homo sapiens, UniProt P11509); test: Inhibition of CYP2A6 in human liver microsomes assessed as remaining activity at 10 uM using coumarin as substrate preincubated for 5 mins followed by addition of NADPH regenerating system and measured after 15 mins by LC-MS/MS analysis relative to control; format: ADME; conditions: probe coumarin, read-out: Activity; method in brief: as §1
T2 sequence (P11509 whole entry): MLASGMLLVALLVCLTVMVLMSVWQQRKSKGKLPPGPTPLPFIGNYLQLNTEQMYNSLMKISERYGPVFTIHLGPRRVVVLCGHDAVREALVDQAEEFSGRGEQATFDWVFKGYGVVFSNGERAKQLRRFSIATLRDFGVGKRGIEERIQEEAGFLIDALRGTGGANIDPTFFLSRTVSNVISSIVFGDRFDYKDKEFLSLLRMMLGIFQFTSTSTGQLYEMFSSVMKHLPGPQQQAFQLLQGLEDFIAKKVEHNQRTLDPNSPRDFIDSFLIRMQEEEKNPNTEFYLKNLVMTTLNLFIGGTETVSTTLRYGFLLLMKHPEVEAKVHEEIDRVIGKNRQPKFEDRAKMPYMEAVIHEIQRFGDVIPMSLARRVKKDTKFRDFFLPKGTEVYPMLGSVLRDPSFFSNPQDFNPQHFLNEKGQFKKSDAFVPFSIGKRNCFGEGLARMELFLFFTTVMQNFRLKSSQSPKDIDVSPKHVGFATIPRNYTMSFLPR

[7] = molecular target: T3, CYP2C8 (Homo sapiens, UniProt P10632); test: Inhibition of CYP2C8 in human liver microsomes assessed as remaining activity at 10 uM preincubated for 5 mins followed by addition of NADPH regenerating system and measured after 15 mins by LC-MS/MS analysis relative to control; format: ADME; conditions: read-out: Activity
T3 sequence (P10632 whole entry): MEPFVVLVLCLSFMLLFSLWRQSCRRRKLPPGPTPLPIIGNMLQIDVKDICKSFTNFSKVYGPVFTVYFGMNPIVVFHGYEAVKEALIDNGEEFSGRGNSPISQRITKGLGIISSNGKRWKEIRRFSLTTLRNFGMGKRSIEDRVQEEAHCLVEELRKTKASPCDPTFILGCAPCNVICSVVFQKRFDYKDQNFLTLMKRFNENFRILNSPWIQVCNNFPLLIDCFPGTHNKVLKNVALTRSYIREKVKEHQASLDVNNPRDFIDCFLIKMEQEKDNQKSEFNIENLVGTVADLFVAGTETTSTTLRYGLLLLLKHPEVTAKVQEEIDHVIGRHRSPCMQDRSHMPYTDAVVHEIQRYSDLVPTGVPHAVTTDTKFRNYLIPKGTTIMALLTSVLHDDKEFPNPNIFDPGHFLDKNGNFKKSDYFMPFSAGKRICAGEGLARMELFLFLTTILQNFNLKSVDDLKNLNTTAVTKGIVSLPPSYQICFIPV

[8] = molecular target: CYP2C9 (Homo sapiens, UniProt P11712); test: Inhibition of CYP2C9 in human liver microsomes assessed as remaining activity at 10 uM using tolbutamide as substrate preincubated for 5 mins followed by addition of NADPH regenerating system and measured after 15 mins by LC-MS/MS analysis relative to control; format: ADME; conditions: probe tolbutamide, read-out: Activity; method in brief: as §1
Chain of CYP2C9 (P11712 whole entry): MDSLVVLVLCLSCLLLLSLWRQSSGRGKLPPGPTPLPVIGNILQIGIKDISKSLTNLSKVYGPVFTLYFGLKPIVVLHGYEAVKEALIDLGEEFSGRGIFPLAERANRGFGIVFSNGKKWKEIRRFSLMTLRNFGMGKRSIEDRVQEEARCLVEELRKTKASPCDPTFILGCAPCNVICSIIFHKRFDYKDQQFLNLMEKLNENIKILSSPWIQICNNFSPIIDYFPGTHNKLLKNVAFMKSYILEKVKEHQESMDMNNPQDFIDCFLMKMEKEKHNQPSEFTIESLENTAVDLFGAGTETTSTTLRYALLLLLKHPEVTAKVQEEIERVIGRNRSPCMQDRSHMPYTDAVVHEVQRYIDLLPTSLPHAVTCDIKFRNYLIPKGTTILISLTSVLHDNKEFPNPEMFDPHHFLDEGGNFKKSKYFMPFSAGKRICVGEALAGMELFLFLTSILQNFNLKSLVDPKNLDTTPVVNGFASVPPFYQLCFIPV

[9] = molecular target: Tyrosine-protein kinase JAK2 (Homo sapiens, UniProt O60674); test: Inhibition of human JAK2 at 10 uM using KTFCGTPEYLAPEVRREPRILSEEEQEMFRDFDYIADWC as substrate after 40 mins in presence of [gamma-33P-ATP] by scintillation counting method relative to control
Chain of Tyrosine-protein kinase JAK2 (O60674 whole entry): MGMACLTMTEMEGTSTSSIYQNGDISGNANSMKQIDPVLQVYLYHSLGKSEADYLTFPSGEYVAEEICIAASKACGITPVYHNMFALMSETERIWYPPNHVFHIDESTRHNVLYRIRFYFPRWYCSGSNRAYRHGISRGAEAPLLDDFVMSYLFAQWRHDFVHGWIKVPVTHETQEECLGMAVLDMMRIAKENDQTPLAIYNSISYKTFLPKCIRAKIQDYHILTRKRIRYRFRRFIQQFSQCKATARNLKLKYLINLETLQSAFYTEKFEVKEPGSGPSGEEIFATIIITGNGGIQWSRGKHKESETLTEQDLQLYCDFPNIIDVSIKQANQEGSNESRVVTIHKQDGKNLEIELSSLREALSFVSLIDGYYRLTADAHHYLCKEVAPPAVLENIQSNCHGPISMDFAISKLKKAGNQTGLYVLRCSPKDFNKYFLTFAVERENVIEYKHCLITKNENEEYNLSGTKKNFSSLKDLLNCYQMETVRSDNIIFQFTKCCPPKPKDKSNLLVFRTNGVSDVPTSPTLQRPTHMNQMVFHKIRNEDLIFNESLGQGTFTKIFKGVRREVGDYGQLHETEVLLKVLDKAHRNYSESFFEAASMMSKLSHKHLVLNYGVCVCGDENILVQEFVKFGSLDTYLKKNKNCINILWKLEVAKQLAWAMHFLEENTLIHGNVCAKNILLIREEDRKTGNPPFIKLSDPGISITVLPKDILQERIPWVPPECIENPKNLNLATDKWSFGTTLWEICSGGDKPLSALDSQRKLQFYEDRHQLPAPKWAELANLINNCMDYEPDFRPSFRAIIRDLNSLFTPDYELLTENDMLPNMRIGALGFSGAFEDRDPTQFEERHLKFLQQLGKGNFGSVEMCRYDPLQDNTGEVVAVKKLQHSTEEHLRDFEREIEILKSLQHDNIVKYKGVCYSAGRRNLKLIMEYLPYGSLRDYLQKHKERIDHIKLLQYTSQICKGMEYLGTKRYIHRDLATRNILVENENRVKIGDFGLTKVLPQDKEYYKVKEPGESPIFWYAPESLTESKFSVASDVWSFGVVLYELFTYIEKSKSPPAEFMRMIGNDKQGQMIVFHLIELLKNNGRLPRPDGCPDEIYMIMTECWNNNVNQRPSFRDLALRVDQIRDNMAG

Ratio IC50 [1] | remaining at 0.5 h, 10 µM [2] [%] | fraction unbound at 4 h, 10 µM [3] | remaining at 0.5 h, 1 µM [4] [%] | activity at 0.25 h, 10 µM [5] [%] | activity at 0.25 h, 10 µM [6] [%] | activity at 0.25 h, 10 µM [7] [%] | activity at 0.25 h, 10 µM [8] [%] | inhibition at 10 µM [9] [%] | SMILES
10 | 96.6 | 0.126 | 5.5 | 65.7 | 87.2 | 66.2 | 50.4 |  | CN(c1ncnc2[nH]ccc12)[C@H]1CN(S(=O)(=O)c2cccc(C#N)c2)CC12CC2
 | 95 | 0.702 | 99.9 | 92.5 | 92 | 81 | 84.4 | 90 | CN(c1ncnc2[nH]ccc12)[C@H]1CN(C(=O)CC#N)CC12CC2
25 | > 100 | 0.556 | 56.1 | 99.9 | 96.7 | > 100 | 90.7 |  | CCS(=O)(=O)N1C[C@H](N(C)c2ncnc3[nH]ccc23)C2(CC2)C1
